These results are taken from ChEMBL document CHEMBL2429741 (J Med Chem, 2013).

Experiment [1] relates to Plasmodium falciparum. The experiment can be described thus: Antimicrobial activity against chloroquine-sensitive blood stage forms of Plasmodium falciparum 3D7 after 3 days by HRP2-based ELISA. Particulars: 3D7, 72 h. In kind it is functional, organism-based. The method, boiled down:
(§1)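 Sorbitol-synchronized ring-stage parasites (0.05% parasitemia, 1.5% hematocrit, O Rh+ erythrocytes) in RPMI 1640/HEPES/glutamine/gentamycin/0.5% Albumax, 37 °C, 5% CO2, 5% O2. Added to plates precoated with 3-fold compound dilutions from DMSO stocks; 3-day incubation; plates freeze-thawed twice; HRP2 ELISA. Chloroquine control each run. IC50 from nonlinear regression of log concentration-response; mean of two independent duplicate determinations.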

The nature of experiment [2]: Inhibition of Plasmodium falciparum IspC expressed in recombinant Escherichia coli M15 by photometric assay. The gist of the method: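 His-tagged enzyme from E. coli M15 pREP4 pQEIspCplasart20, induced with 1 mM IPTG overnight at 30 °C, Ni-imidazole purified, about 95% pure. Inhibitor 1:3 over about 200–0.003 μM. DXP start, final 0.5–5.0 mM. 340 nm, room temperature. Nonlinear-regression IC50, ≥8 points.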

The test system of experiment [3] is Plasmodium falciparum. The experiment in a line: Antimicrobial activity against chloroquine-resistant blood stage forms of Plasmodium falciparum Dd2 after 3 days by HRP2-based ELISA. In kind it is functional, organism-based. The conditions noted are these: Dd2, 72 h. The gist of the method: as §1
The nature of experiment [4]: Inhibition of Escherichia coli IspC by photometric assay. The method, boiled down: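 NADPH-coupled photometric read at 340 nm, room temperature. Inhibitor 1:3 dilutions over about 200–0.003 μM. Started with 1-deoxy-D-xylulose 5-phosphate, final 0.5–5.0 mM. IC50 from nonlinear regression of ≥8 points, mean ± SD; generally 2–3 independent determinations.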
The target of experiment [5] is T1, 1-deoxy-D-xylulose 5-phosphate reductoisomerase (Mycobacterium tuberculosis, UniProt P9WNS1).
T1 sequence (P9WNS1 whole entry): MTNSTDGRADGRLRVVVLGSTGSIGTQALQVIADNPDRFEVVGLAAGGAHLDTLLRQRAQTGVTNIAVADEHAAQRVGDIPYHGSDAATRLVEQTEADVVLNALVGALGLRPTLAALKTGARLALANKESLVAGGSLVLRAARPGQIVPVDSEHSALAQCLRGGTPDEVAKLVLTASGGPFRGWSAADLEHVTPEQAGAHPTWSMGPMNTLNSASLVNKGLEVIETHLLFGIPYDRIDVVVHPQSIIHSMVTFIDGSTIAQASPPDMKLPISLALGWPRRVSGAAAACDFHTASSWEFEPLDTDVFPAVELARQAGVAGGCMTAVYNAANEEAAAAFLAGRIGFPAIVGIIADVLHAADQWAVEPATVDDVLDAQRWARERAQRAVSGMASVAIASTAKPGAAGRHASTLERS
The experiment in a line: Inhibition of Mycobacterium tuberculosis IspC by photometric assay. The method, boiled down: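 Photometric NADPH-consumption assay at pH 7.6 (Tris) with 5 mM MgCl2, 5 mM DTT, 0.5 mM NADPH and 0.02 U IspC. Inhibitor 1:3 series covered about 200–0.003 μM. Started with 1-deoxy-D-xylulose 5-phosphate (0.5–5.0 mM final); A340 read at room temperature.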

Turning to `O=C(CSC(c1ccc(F)c(F)c1)P(=O)(O)O)NO` (racemic), the IC50 in experiment [1] came to 160 nM; in experiment [2] it was 15 nM; in experiment [3], 330 nM; in experiment [4], 77 nM; in experiment [5] it was 1700 nM.
As to `O=C(COC(c1ccc(F)c(F)c1)P(=O)(O)O)NO` (stereo unspecified), the IC50 is over 50000 nM in experiment [1], 3900 nM in experiment [2], 49000 nM in experiment [4] and over 500000 nM in experiment [5].
For `Cc1ccc(C(SCC(=O)N(C)O)P(=O)(O)O)cc1` (racemic), the IC50 stood at 111 nM in experiment [1]; 18 nM in experiment [2]; 95 nM in experiment [3]; 33 nM in experiment [4]; 110 nM in experiment [5].
For the molecule `CN(O)C(=O)CS[C@@H](c1ccccc1)P(=O)(O)O`, the IC50 in experiment [2] is 9.4 nM; in experiment [4] it was 5.1 nM; in experiment [5], 120 nM. For the same molecule, the Ki in experiment [2] was 1.7 nM.
As for `Cc1ccc(C(CCC(=O)N(C)O)P(=O)(O)O)cc1` (stereo unspecified), the IC50 in experiment [2] was 14 nM; in experiment [4] it was 286 nM; in experiment [5] it was 1800 nM.
In the case of `O=C(CSC(c1ccccc1)P(=O)(O)O)NO` (racemic), the IC50 in experiment [1] is 2900 nM; in experiment [2], 110 nM; in experiment [3], 3770 nM; in experiment [4], 600 nM; in experiment [5], 15000 nM.
`CN(O)C(=O)CCC(c1cccc2ccccc12)P(=O)(O)O` (stereo unspecified): the IC50 in experiment [2] was determined as 9.4 nM; in experiment [4] it was 3830 nM; in experiment [5], 13000 nM.
The like results for `CN(O)C(=O)COC(c1ccc(Cl)c(Cl)c1)P(=O)(O)O` (stereo unspecified) were, in that order, 14 nM, 200 nM and 1600 nM.
As for `CN(O)C(=O)CSC(c1cccc2ccccc12)P(=O)(O)O` (racemic), the IC50 was 380 nM in experiment [1]; 9.8 nM in experiment [2]; 510 nM in experiment [3]; 140 nM in experiment [4]; 550 nM in experiment [5].
`CN(O)C(=O)CSC(c1ccccc1)P(=O)(O)O` (racemic): the IC50 in experiment [1] stood at 30 nM; in experiment [2] it was 24 nM; in experiment [3] it was 75 nM; in experiment [4] it was 8.2 nM; in experiment [5], 280 nM. Also, the Ki in experiment [2] was 4.4 nM.
In the case of `CN(O)C(=O)CS[C@H](c1ccccc1)P(=O)(O)O`, the IC50 in experiment [2] turned out to be 12000 nM; in experiment [4], 4000 nM; in experiment [5], 83000 nM. Further, the Ki in experiment [2] turned out to be 2200 nM.
Consider `CN(O)C(=O)COC(c1cccc2ccccc12)P(=O)(O)O` (stereo unspecified), for which the IC50 in experiment [2] came out at 39 nM; in experiment [4], 4600 nM; in experiment [5] it was 15000 nM.
For `Cc1ccc(C(OCC(=O)N(C)O)P(=O)(O)O)cc1` (stereo unspecified) the same measures were 25 nM, 320 nM and 4000 nM.
With `O=C(CSC(c1ccc(Cl)c(Cl)c1)P(=O)(O)O)NO` (racemic), the IC50 in experiment [1] came to 540 nM; in experiment [2] it was 200 nM; in experiment [3], 870 nM; in experiment [4], 44 nM; in experiment [5] it was 720 nM.
As for `CN(O)C(=O)COC(c1ccccc1)P(=O)(O)O` (stereo unspecified), the IC50 came to 37 nM in experiment [2], 940 nM in experiment [4] and 16000 nM in experiment [5].
Take `O=C(CCC(c1ccc(F)c(F)c1)P(=O)(O)O)NO` (stereo unspecified): the IC50 in experiment [1] worked out at 75 nM; in experiment [2], 3.9 nM; in experiment [3], 65 nM; in experiment [4], 178 nM; in experiment [5] it was 3400 nM.
As to `O=C(COC(c1ccccc1)P(=O)(O)O)NO` (stereo unspecified), the IC50 turned out to be 1500 nM in experiment [2], 20000 nM in experiment [4] and 466000 nM in experiment [5].
In turn, `O=CN(O)CCCP(=O)(O)O` [FOSMIDOMYCIN] came in with an IC50 in experiment [4] of 221 nM.
Turning to `CN(O)C(=O)CCC(c1ccc(Cl)c(Cl)c1)P(=O)(O)O` (stereo unspecified), the IC50 in experiment [2] is 2.8 nM; in experiment [4], 208 nM; in experiment [5], 280 nM.
As for `CN(O)C(=O)CSC(c1ccc(F)c(F)c1)P(=O)(O)O` (racemic), the half-inhibitory concentration (IC50) in experiment [1] was 111 nM; in experiment [2], 14 nM; in experiment [3], 88 nM; in experiment [4], 8.5 nM; in experiment [5], 42 nM.
The like results for `CN(O)C(=O)CCC(c1ccccc1)P(=O)(O)O` (stereo unspecified) were, in that order, 90 nM, 3.1 nM, 74 nM, 243 nM and 2000 nM.
For `O=C(CCC(c1ccccc1)P(=O)(O)O)NO` (stereo unspecified) the same measures were 400 nM, 12 nM, 570 nM, 592 nM and 14000 nM.
Regarding `CN(O)C(=O)COC(c1ccc(F)c(F)c1)P(=O)(O)O` (stereo unspecified), the IC50 in experiment [2] came out at 12 nM; in experiment [4], 240 nM; in experiment [5], 4600 nM.
`CN(O)C(=O)CCC(c1ccc(F)c(F)c1)P(=O)(O)O` (stereo unspecified): the IC50 in experiment [1] is 122 nM; in experiment [2] it was 3.4 nM; in experiment [3] it was 40 nM; in experiment [4], 117 nM; in experiment [5] it was 770 nM.
`CN(O)C(=O)CSC(c1ccc(Cl)c(Cl)c1)P(=O)(O)O` (racemic): the IC50 was 91 nM in experiment [1]; 4.5 nM in experiment [2]; 85 nM in experiment [3]; 5.9 nM in experiment [4]; 9.2 nM in experiment [5].
